Assay results as given in ChEMBL document CHEMBL3272249, “Esters of N-tert-butylarterenol. Long-acting new bronchodilators with reduced cardiac effects” (J Med Chem, 1976).

Columns and labels:
Canis familiaris [1] = experiment: Cardiotoxicity in spontaneously respiring dog assessed as degree of increase in heart rate at 30 to 60 mg/kg, iv relative to control; type: toxicity, organism-based, Canis lupus familiaris; set-up: dose 30-60 mg/kg, route intravenous; settings: in vivo
Procedure, shortened: (§1)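 Anesthetized, spontaneously respiring dogs. Heart rate was taken from a lead II EKG, and blood pressure from the right femoral artery by transducer. The increase in heart rate (beats/min) was scored on a graded scale with more than 4 dogs per dose, and its duration was recorded. Drugs were dissolved fresh in distilled water, diluted in physiological saline and kept on ice.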

Canis familiaris [2] = experiment: Cardiotoxicity in spontaneously respiring dog assessed as degree of increase in heart rate at 2000 to 2700 mg/kg, it relative to control; type: toxicity, organism-based, Canis lupus familiaris; set-up: dose 2000-2700 mg/kg, route endotracheal; settings: in vivo, inhaled_or_intranasal; procedure, shortened: as §1
Canis familiaris [3] = experiment: Cardiotoxicity in spontaneously respiring dog assessed as time of increase in heart rate at 2000 to 2700 mg/kg, it relative to control; type: toxicity, organism-based, Canis lupus familiaris; set-up: dose 2000-2700 mg/kg, route endotracheal; settings: in vivo, inhaled_or_intranasal; procedure, shortened: as §1
Canis familiaris [4] = experiment: Bronchodilator activity in dog assessed as time of inhibition of carbachol or histamine-induced bronchoconstriction at 30 to 60 mg/kg, iv relative to control; type: functional, Canis lupus familiaris; settings: dose mg/kg 30-60
Procedure, shortened: (§2)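 Dog airway model: anesthetized, cannulated via a nonbreathing valve, with airway pressure changes recorded after iv carbachol (2–4 μg/kg) or histamine diphosphate (20–50 μg/kg) challenge, each agonist in different animals. Compounds were given iv, intraduodenally or intratracheally from fresh aqueous stocks diluted in saline. Duration (h) of inhibition of induced bronchoconstriction was followed, and the two agonist datasets were pooled.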

Canis familiaris [5] = experiment: Bronchodilator activity in dog assessed as time of inhibition of carbachol or histamine-induced bronchoconstriction at 2000 to 2700 mg/kg, it relative to control; type: functional, Canis lupus familiaris; settings: dose mg/kg 2000-2700; route endotracheal; procedure, shortened: as §2
Canis familiaris [6] = experiment: Bronchodilator activity in dog assessed as degree of inhibition of carbachol or histamine-induced bronchoconstriction at 30 to 60 mg/kg, iv relative to control; type: functional, Canis lupus familiaris; settings: dose mg/kg 30-60
Procedure, shortened: (§3)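 Anesthetized dogs, trachea cannulated with a nonbreathing valve. Bronchoconstriction induced by iv carbachol (2–4 μg/kg) or histamine diphosphate (20–50 μg/kg) in separate animals, and airway pressure recorded by transducer. Drug stocks were made fresh in distilled water, diluted in saline and kept on ice. Read-out was percent inhibition of control constriction, averaged over at least three dogs per dose at the higher dose. Carbachol and histamine data were combined.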

Canis familiaris [7] = experiment: Bronchodilator activity in dog assessed as degree of inhibition of carbachol or histamine-induced bronchoconstriction at 2000 to 2700 mg/kg, it relative to control; type: functional, Canis lupus familiaris; settings: dose mg/kg 2000-2700; route endotracheal; procedure, shortened: as §3
Canis familiaris [8] = experiment: Bronchodilator activity in dog assessed as time of inhibition of carbachol or histamine-induced bronchoconstriction at 300 to 1200 mg/kg, it relative to control; type: functional, Canis lupus familiaris; settings: dose mg/kg 300-1200; route endotracheal; procedure, shortened: as §2
Canis familiaris [9] = experiment: Bronchodilator activity in dog assessed as time of inhibition of carbachol or histamine-induced bronchoconstriction at 140 to 280 mg/kg, iv relative to control; type: functional, Canis lupus familiaris; settings: dose mg/kg 140-280; procedure, shortened: as §2
Canis familiaris [10] = experiment: Bronchodilator activity in dog assessed as time of inhibition of carbachol or histamine-induced bronchoconstriction at 140 mg/kg, id relative to control; type: functional, Canis lupus familiaris; settings: route intraduodenal; procedure, shortened: as §2
Canis familiaris [11] = experiment: Bronchodilator activity in dog assessed as degree of inhibition of carbachol or histamine-induced bronchoconstriction at 300 to 1200 mg/kg, it relative to control; type: functional, Canis lupus familiaris; settings: dose mg/kg 300-1200; route endotracheal; procedure, shortened: as §3
Canis familiaris [12] = experiment: Bronchodilator activity in dog assessed as degree of inhibition of carbachol or histamine-induced bronchoconstriction at 140 to 280 mg/kg, iv relative to control; type: functional, Canis lupus familiaris; settings: dose mg/kg 140-280; procedure, shortened: as §3
Canis familiaris [13] = experiment: Bronchodilator activity in dog assessed as degree of inhibition of carbachol or histamine-induced bronchoconstriction at 140 mg/kg, id relative to control; type: functional; settings: Canis lupus familiaris, route intraduodenal; procedure, shortened: as §3
Canis familiaris [14] = experiment: Cardiotoxicity in spontaneously respiring dog assessed as degree of increase in heart rate at 35 to 140 mg/kg, iv relative to control; type: toxicity, organism-based, Canis lupus familiaris; set-up: dose 35-140 mg/kg, route intravenous; settings: in vivo; procedure, shortened: as §1
Canis familiaris [15] = experiment: Cardiotoxicity in spontaneously respiring dog assessed as degree of increase in heart rate at 70 to 280 mg/kg, id relative to control; type: toxicity, organism-based, Canis lupus familiaris; set-up: dose 70-280 mg/kg, route intraduodenal; settings: in vivo, other; procedure, shortened: as §1
Canis familiaris [16] = experiment: Cardiotoxicity in spontaneously respiring dog assessed as time of increase in heart rate at 35 to 140 mg/kg, iv relative to control; type: toxicity, organism-based, Canis lupus familiaris; set-up: dose 35-140 mg/kg, route intravenous; settings: in vivo; procedure, shortened: as §1
Canis familiaris [17] = experiment: Cardiotoxicity in spontaneously respiring dog assessed as time of increase in heart rate at 70 to 280 mg/kg, id relative to control; type: toxicity, organism-based, Canis lupus familiaris; set-up: dose 70-280 mg/kg, route intraduodenal; settings: in vivo, other
Procedure, shortened: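 Anesthetized, spontaneously respiring dogs. Heart rate monitored by lead II EKG, with blood pressure taken from the right femoral artery by pressure transducer and recorded on a polygraph. Drug stocks made fresh in distilled water, diluted in physiological saline and kept on ice. Dosing was iv, id or it as listed. The duration of the heart-rate increase was recorded in h, with more than 4 dogs per dose.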

Canis familiaris [18] = experiment: Bronchodilator activity in dog assessed as time of inhibition of carbachol or histamine-induced bronchoconstriction at 35 to 140 mg/kg, iv relative to control; type: functional, Canis lupus familiaris; settings: dose mg/kg 35-140; procedure, shortened: as §2
Canis familiaris [19] = experiment: Bronchodilator activity in dog assessed as time of inhibition of carbachol or histamine-induced bronchoconstriction at 70 to 280 mg/kg, id relative to control; type: functional, Canis lupus familiaris; settings: dose mg/kg 70-280; route intraduodenal
Procedure, shortened: (§4)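 Anesthetized dogs with an airway cannula and a nonbreathing valve. Bronchoconstriction was induced by iv carbachol (2–4 μg/kg) or histamine diphosphate (20–50 μg/kg) and read as change in airway pressure by transducer. Each compound was tested against both agonists in different dogs, and the results were combined and averaged. Effect is % inhibition of control constriction, with at least three dogs per dose. Drugs were dissolved fresh in distilled water, diluted in saline and kept on ice.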

Canis familiaris [20] = experiment: Bronchodilator activity in dog assessed as time of inhibition of carbachol or histamine-induced bronchoconstriction at 540 to 1080 mg/kg, it relative to control; type: functional, Canis lupus familiaris; settings: dose mg/kg 540-1080; route endotracheal; procedure, shortened: as §4
Canis familiaris [21] = experiment: Bronchodilator activity in dog assessed as degree of inhibition of carbachol or histamine-induced bronchoconstriction at 35 to 140 mg/kg, iv relative to control; type: functional, Canis lupus familiaris; settings: dose mg/kg 35-140; procedure, shortened: as §3
Canis familiaris [22] = experiment: Bronchodilator activity in dog assessed as degree of inhibition of carbachol or histamine-induced bronchoconstriction at 70 to 280 mg/kg, id relative to control; type: functional, Canis lupus familiaris; settings: dose mg/kg 70-280; route intraduodenal; procedure, shortened: as §3
Canis familiaris [23] = experiment: Bronchodilator activity in dog assessed as degree of inhibition of carbachol or histamine-induced bronchoconstriction at 540 to 1080 mg/kg, it relative to control; type: functional, Canis lupus familiaris; settings: dose mg/kg 540-1080; route endotracheal; procedure, shortened: as §3
Canis familiaris [24] = experiment: Cardiotoxicity in spontaneously respiring dog assessed as time of increase in heart rate at 540 to 1080 mg/kg, it relative to control; settings: in vivo
Canis familiaris [25] = experiment: Cardiotoxicity in spontaneously respiring dog assessed as degree of increase in heart rate at 540 to 1080 mg/kg, intratracheal relative to control; settings: in vivo
Canis familiaris [26] = experiment: Bronchodilator activity in dog assessed as time of inhibition of carbachol or histamine-induced bronchoconstriction at 590 to 1180 mg/kg, it relative to control; settings: dose mg/kg 590-1180; route endotracheal
Canis familiaris [27] = experiment: Bronchodilator activity in dog assessed as degree of inhibition of carbachol or histamine-induced bronchoconstriction at 590 to 1180 mg/kg, it relative to control; settings: dose mg/kg 590-1180; route endotracheal
Canis familiaris [28] = experiment: Cardiotoxicity in spontaneously respiring dog assessed as degree of increase in heart rate at 25 to 100 mg/kg, iv relative to control; type: toxicity, organism-based, Canis lupus familiaris; set-up: dose 25-100 mg/kg, route intravenous; settings: in vivo; procedure, shortened: as §1
Canis familiaris [29] = experiment: Cardiotoxicity in spontaneously respiring dog assessed as time of increase in heart rate at 25 to 100 mg/kg, iv relative to control; type: toxicity, organism-based, Canis lupus familiaris; set-up: dose 25-100 mg/kg, route intravenous; settings: in vivo; procedure, shortened: as §1
Canis familiaris [30] = experiment: Bronchodilator activity in dog assessed as time of inhibition of carbachol or histamine-induced bronchoconstriction at 50 to 100 mg/kg, id relative to control; type: functional, Canis lupus familiaris; settings: dose mg/kg 50-100; route intraduodenal; procedure, shortened: as §4
Canis familiaris [31] = experiment: Bronchodilator activity in dog assessed as time of inhibition of carbachol or histamine-induced bronchoconstriction at 25 to 100 mg/kg, iv relative to control; type: functional, Canis lupus familiaris; settings: dose mg/kg 25-100; procedure, shortened: as §2
Canis familiaris [32] = experiment: Bronchodilator activity in dog assessed as degree of inhibition of carbachol or histamine-induced bronchoconstriction at 50 to 100 mg/kg, id relative to control; type: functional, Canis lupus familiaris; settings: dose mg/kg 50-100; route intraduodenal; procedure, shortened: as §3
Canis familiaris [33] = experiment: Bronchodilator activity in dog assessed as degree of inhibition of carbachol or histamine-induced bronchoconstriction at 25 to 100 mg/kg, iv relative to control; type: functional, Canis lupus familiaris; settings: dose mg/kg 25-100; procedure, shortened: as §3

CC(C)(C)NC[C@H](O)c1ccc(OC(=O)c2ccccc2)c(OC(=O)c2ccccc2)c1.Cl
Activity (Canis familiaris [1]): 40% | Activity (Canis familiaris [2]): 20% | Time (Canis familiaris [3]): 1 h | Time (Canis familiaris [4]): <4 h | Time (Canis familiaris [5]): 4 h | inhibition (INH) (Canis familiaris [6]): 45% | inhibition (INH) (Canis familiaris [7]): >70%

CS(=O)(=O)O.Cc1cccc(C(=O)Oc2ccc([C@@H](O)CNC(C)(C)C)cc2OC(=O)c2cccc(C)c2)c1
Time (Canis familiaris [8]): <4 h | Time (Canis familiaris [9]): >3 h | Time (Canis familiaris [10]): 2 h | inhibition (INH) (Canis familiaris [11]): 45% | inhibition (INH) (Canis familiaris [12]): >70% | inhibition in vivo at 140 mg/kg (Canis familiaris [13]): 45%

CS(=O)(=O)O.Cc1ccc(C(=O)Oc2ccc([C@@H](O)CNC(C)(C)C)cc2OC(=O)c2ccc(C)cc2)cc1
Activity (Canis familiaris [14]): 20% | Activity (Canis familiaris [15]): 20% | Time (Canis familiaris [16]): 2 h | Time (Canis familiaris [17]): 2 h | Time (Canis familiaris [18]): >5 h | Time (Canis familiaris [19]): >5 h | Time (Canis familiaris [20]): >5 h | inhibition (INH) (Canis familiaris [21]): >70% | inhibition (INH) (Canis familiaris [22]): >70% | inhibition (INH) (Canis familiaris [23]): 45% | Time (Canis familiaris [24]): < 1 h | Activity (Canis familiaris [25]): 5%

CS(=O)(=O)O.Cc1cc(C)cc(C(=O)Oc2ccc([C@@H](O)CNC(C)(C)C)cc2OC(=O)c2cc(C)cc(C)c2)c1
Time (Canis familiaris [26]): <3 h | inhibition (INH) (Canis familiaris [27]): 20%

COc1ccc(C(=O)Oc2ccc([C@@H](O)CNC(C)(C)C)cc2OC(=O)c2ccc(OC)cc2)cc1.Cl
Activity (Canis familiaris [28]): 20% | Time (Canis familiaris [29]): < 2 h | Time (Canis familiaris [30]): <3 h | Time (Canis familiaris [31]): 1 h | inhibition (INH) (Canis familiaris [32]): 20% | inhibition (INH) (Canis familiaris [33]): 20%
